# Test results published in ChEMBL document CHEMBL4689842, “EUbOPEN Chemogenomics Library wave 1” (2021).
# Test system: U2OS
# Test: Multiplex assay against U2OS
# Type: toxicity, cell-based
# Settings: human
# Method in brief: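 Four dyes were applied at seeding to live cells: Hoechst33342, BioTracker Green Microtubule Cytoskeleton Dye, MitoTracker Red and Annexin V Alexa Fluor 680. Imaging after compound addition used a CQ1 microscope at 37°C and 5% CO2. CellPathfinder machine-learning gating then sorted cells into Hoechst high-intensity objects or normal cells, normal cells into healthy, pyknosed or fragmented nuclei, and pyknosed cells into mitotic or apoptotic, with tubulin, mitochondrial-mass and membrane-permeability phenotypes given as per cents of healthy-nucleus cells.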
# [1] = 12 h, 1 µM, compound concentration 1 uM, replicate 1
# [2] = 12 h, 1 µM, compound concentration 1 uM, replicate 2
# [3] = 12 h, 10 µM, compound concentration 10 uM, replicate 1
# [4] = 12 h, 10 µM, compound concentration 10 uM, replicate 2
# [5] = 24 h, 1 µM, compound concentration 1 uM, replicate 1
# [6] = 24 h, 1 µM, compound concentration 1 uM, replicate 2
# [7] = 24 h, 10 µM, compound concentration 10 uM, replicate 1
# [8] = 24 h, 10 µM, compound concentration 10 uM, replicate 2
smiles,measurement,setting,value
CCc1cccc(CC)c1NC(=O)c1nn(C)c2c1CCc1cnc(Nc3ccc(N4CCN(C)CC4)cc3OC)nc1-2,Population Apoptotic (%),[1],70%
same,Population Fragmented Nuclei (%),[1],38%
same,Population Healthy Nuclei (%),[1],7%
same,Population Hoechst High Intensity Objects (%),[1],8%
same,Population Membrane Permeable-Phenotype (%),[1],100%
same,Population Mitochondria Different-Phenotype (%),[1],75%
same,Population Mitotic Cells (%),[1],29%
same,Population Normal (%),[1],91%
same,Population Pyknosed Nuclei (%),[1],53%
same,Population Tubulin-Different-Phenotype (%),[1],100%
same,Total Cell Count,[1],159
same,Population Apoptotic (%),[2],68%
same,Population Fragmented Nuclei (%),[2],18%
same,Population Healthy Nuclei (%),[2],12%
same,Population Hoechst High Intensity Objects (%),[2],14%
same,Population Membrane Permeable-Phenotype (%),[2],77%
same,Population Mitochondria Different-Phenotype (%),[2],100%
same,Population Mitotic Cells (%),[2],31%
same,Population Normal (%),[2],85%
same,Population Pyknosed Nuclei (%),[2],68%
same,Total Cell Count,[2],87
same,Population Apoptotic (%),[3],26%
same,Population Fragmented Nuclei (%),[3],5%
same,Population Healthy Nuclei (%),[3],80%
same,Population Hoechst High Intensity Objects (%),[3],2%
same,Population Membrane Permeable-Phenotype (%),[3],35%
same,Population Mitochondria Different-Phenotype (%),[3],54%
same,Population Mitotic Cells (%),[3],73%
same,Population Normal (%),[3],97%
same,Population Pyknosed Nuclei (%),[3],14%
same,Population Tubulin-Different-Phenotype (%),[3],95%
same,Total Cell Count,[3],143
same,Population Apoptotic (%),[4],50%
same,Population Fragmented Nuclei (%),[4],8%
same,Population Healthy Nuclei (%),[4],83%
same,Population Hoechst High Intensity Objects (%),[4],18%
same,Population Membrane Permeable-Phenotype (%),[4],22%
same,Population Mitochondria Different-Phenotype (%),[4],69%
same,Population Mitotic Cells (%),[4],50%
same,Population Normal (%),[4],81%
same,Population Pyknosed Nuclei (%),[4],8%
same,Population Tubulin-Different-Phenotype (%),[4],93%
same,Total Cell Count,[4],127
same,Population Apoptotic (%),[5],94%
same,Population Fragmented Nuclei (%),[5],30%
same,Population Healthy Nuclei (%),[5],9%
same,Population Hoechst High Intensity Objects (%),[5],20%
same,Population Membrane Permeable-Phenotype (%),[5],100%
same,Population Mitochondria Different-Phenotype (%),[5],100%
same,Population Mitotic Cells (%),[5],5%
same,Population Normal (%),[5],80%
same,Population Pyknosed Nuclei (%),[5],59%
same,Population Tubulin-Different-Phenotype (%),[5],100%
same,Total Cell Count,[5],169
same,Population Apoptotic (%),[6],92%
same,Population Fragmented Nuclei (%),[6],18%
same,Population Healthy Nuclei (%),[6],17%
same,Population Mitotic Cells (%),[6],7%
same,Population Pyknosed Nuclei (%),[6],64%
same,Total Cell Count,[6],84
same,Population Apoptotic (%),[7],53%
same,Population Fragmented Nuclei (%),[7],10%
same,Population Healthy Nuclei (%),[7],71%
same,Population Hoechst High Intensity Objects (%),[7],1%
same,Population Membrane Permeable-Phenotype (%),[7],22%
same,Population Mitochondria Different-Phenotype (%),[7],73%
same,Population Mitotic Cells (%),[7],46%
same,Population Normal (%),[7],98%
same,Population Pyknosed Nuclei (%),[7],18%
same,Population Tubulin-Different-Phenotype (%),[7],92%
same,Total Cell Count,[7],196
same,Population Apoptotic (%),[8],41%
same,Population Fragmented Nuclei (%),[8],14%
same,Population Healthy Nuclei (%),[8],69%
same,Population Hoechst High Intensity Objects (%),[8],10%
same,Population Membrane Permeable-Phenotype (%),[8],21%
same,Population Mitochondria Different-Phenotype (%),[8],75%
same,Population Mitotic Cells (%),[8],58%
same,Population Normal (%),[8],89%
same,Population Pyknosed Nuclei (%),[8],16%
same,Population Tubulin-Different-Phenotype (%),[8],94%
same,Total Cell Count,[8],163
